Results on four compounds are retold here after ChEMBL document CHEMBL3091326, “Design, synthesis, and evaluation of curcumin-derived arylheptanoids for glioblastoma and neuroblastoma cytotoxicity” (Bioorg Med Chem Lett, 2013).

Series [1] can be described thus: Cytotoxicity against human U87MG cells after 5 days by methylene blue staining assay. The format is functional, cell-based, U-87MG ATCC. Particulars: U-87 MG, 120 h. A digest of the protocol:
(§1)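 Cells exposed in triplicate to vehicle or increasing compound concentrations; survival read 5 days post-exposure. Cell mass quantified by methylene blue staining, dye solubilized in 0.1N HCl, absorbance at 610nm. Mean and standard deviation; significance vs media control by Dunnett's multiple comparisons test. IC50 derived from dose-response data.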

The subject of series [2] is SK-N-FI. Kind of series: Cytotoxicity against human SK-N-FI cells after 5 days by methylene blue staining assay. The format is functional, cell-based. Particulars: 120 h. A digest of the protocol:
as §1

The test system of series [3] is SK-N-SH. Kind of series: Cytotoxicity against human SK-N-SH cells after 5 days by methylene blue staining assay. The format is functional, cell-based. Particulars: 120 h. A digest of the protocol: as §1
Series [4] in a line: Cytotoxicity against human U87MG cells expressing sh-GFP after 5 days by methylene blue staining assay. Particulars: U-87 MG, 120 h. The format is functional, cell-based, U-87MG ATCC. A digest of the protocol:
as §1

Series [5] can be described thus: Cytotoxicity against human CD34-positive blood stem/progenitor cells at 0.3 to 30 uM after 10 to 14 days by inverted light microscopic analysis. The format is cell-based. A digest of the protocol: (§2)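 Human CD34+ progenitor cells isolated from umbilical cord blood, treated in triplicate at 0.3, 3.0 and 30 µM in colony-forming unit assays. Progenitor cell (colony) frequency determined after 14 days; compared against control.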

Series [6] is described as follows: Cytotoxicity against human CD34-positive blood stem/progenitor cells at 30 uM after 10 to 14 days by inverted light microscopic analysis relative to control. The format is cell-based. A digest of the protocol:
as §2

Series [7] in a line: Cytotoxicity against p53-knockdown human U87MG cells after 5 days by methylene blue staining assay. The following applies: U-87 MG, 120 h. The format is functional, cell-based, U-87MG ATCC. A digest of the protocol: as §1

A word on the IC50: it is the concentration needed to halve the response being measured. Higher therefore signals weaker potency in that assay. Regarding `COc1cc(OC)c(C(C#CCCc2ccc(O[Si](C)(C)C(C)(C)C)cc2)CC(=O)c2ccc(O[Si](C)(C)C(C)(C)C)cc2)c(OC)c1` (centres undefined), the IC50 in series [1] is 19.1 µM; in series [2], over 100 µM; in series [3], 48.8 µM.

On to `COc1cc(OC)c(C(C#CCCc2ccc(O[Si](C)(C)C(C)(C)C)cc2)CC(=O)c2ccc(OC(C)=O)cc2)c(OC)c1` (centres undefined), for which the IC50 was 8 µM in series [1]; 22.1 µM in series [2]; 6.9 µM in series [4]; 11.7 µM in series [3]; 7 µM in series [7]. Further, the figures for the Activity entry in series [5] and in series [6] were “Non-toxic” and 20%, respectively.

Take `COc1cc(OC)c(C(C#CCCc2ccc(O[Si](C)(C)C(C)(C)C)cc2)CC(=O)c2ccc(O)cc2)c(OC)c1` (centres undefined): the IC50 in series [1] stood at 7.5 µM; in series [2], 31.1 µM; in series [4], 7 µM; in series [3], 18.1 µM; in series [7], 7 µM. Also, the Activity result in series [5] is listed as “Non-toxic”.

`COc1cc(/C=C/C(=O)CC(=O)/C=C/c2ccc(O)c(OC)c2)ccc1O` [CURCUMIN]: the IC50 in series [1] stood at 8.1 µM; in series [2] it was 11.3 µM; in series [3] it was 6.4 µM.
